Measured values: ChEMBL document CHEMBL1132107, “Design and synthesis of water-soluble glucuronide derivatives of camptothecin for cancer prodrug monotherapy and antibody-directed enzyme prodrug therapy (ADEPT)” (J Med Chem, 1999)
Values after ≈ are worked out from the molar mass of the structure shown.

Assays:
COLO 205 [1] = assay: Cytotoxicity in the presence of beta-Glucuronidase (betaG, 5 micro g/ml) towards human colorectal cells(COLO 205); format: functional, cell-based
Procedure, shortened: (§1)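 Same 72 h [³H]thymidine-incorporation assay (1-1.5 × 10⁴ cells/well in RPMI/10% bovine serum, 37 °C, 5% CO₂), with β-glucuronidase added at 5 µg/mL alongside the drug concentration series. Controls were medium or 0.5% DMSO. IC50 was interpolated from log dose-response curves, as means of 1-3 experiments in triplicate.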

HT-29 [2] = assay: Cytotoxicity in the presence of beta-Glucuronidase (betaG, 5 micro g/ml) towards human colorectal cells (HT-29); format: functional, cell-based; procedure, shortened: as §1
[3] = Solubility is determined at pH 4.0; format: physicochemical; conditions: buffer
Procedure, shortened: (§2)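 Excess solid was equilibrated 24 h at 25 °C in 100 mM phosphate buffer pH 4.0, or in βG buffer (acetic acid/bis-tris/triethanolamine) pH 7.0. Samples were filtered through 0.22 µm, diluted in mobile phase and quantified by C18 HPLC (45% MeOH/25 mM phosphate pH 2.55, fluorescence ex 397/em 482 nm) against calibration curves. Values are in mg/mL.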

HepG2 [4] = assay: Cytotoxicity in the presence of beta-Glucuronidase (betaG, 5 micro g/ml) towards human hepatocellular cells (HepG2); format: functional, cell-based; procedure, shortened: as §1
HepG2 [5] = assay: Cytotoxicity expressed as the concentration that inhibited incorporation of [3H]-thymidine into cellular DNA of human hepatocellular cells (HepG2); format: functional, cell-based
Procedure, shortened: (§3)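 Exponentially growing tumour cells, 1-1.5 × 10⁴ cells/well, in RPMI with 10% bovine serum plus penicillin/streptomycin, exposed 72 h (37 °C, 5% CO₂) to a drug concentration series. Drugs were dissolved in DMSO (≤0.5% final) or in medium. [³H]thymidine incorporation into DNA was read after PBS wash and trypsin harvest. IC50 was interpolated from log dose-response curves, as means of 1-3 experiments in triplicate.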

COLO 205 [6] = assay: Cytotoxicity expressed as the concentration that inhibited incorporation of [3H]thymidine into cellular DNA of human colorectal cells (COLO 205); format: functional, cell-based; procedure, shortened: as §3
[7] = Cytotoxicity in the presence of beta-Glucuronidase (betaG, 5 micro g/ml) towards human cervical cells(CaSki); format: functional, cell-based; procedure, shortened: as §1
[8] = Cytotoxicity expressed as the concentration that inhibited incorporation of [3H]thymidine into cellular DNA of human cervical cells (CaSki); format: functional, cell-based; procedure, shortened: as §3
NCI-H928 [9] = assay: Cytotoxicity expressed as the concentration that inhibited incorporation of [3H]-thymidine into cellular DNA of human lung carcinoma cells (H928); format: functional, cell-based; procedure, shortened: as §3
HepG2 [10] = assay: Cytotoxicity expressed as the concentration that inhibited incorporation of [3H]thymidine into cellular DNA of human hepatocellular cells (HepG2); format: functional, cell-based; procedure, shortened: as §3
[11] = Percentage of compound converted to 9-aminocamptothecin for hydrolysis by beta-Glucuronidase( incubated at pH 7.0 for 2 hr at 37 degrees Celsius at the concentration 0.01 ug/mL); format: ADME; conditions: buffer, pH 7, 2 h
Procedure, shortened: (§4)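 The reaction was quenched with ice-cold MeOH/5% H₃PO₄ (6/1) and centrifuged. Supernatant was analysed by reversed-phase C18 HPLC with fluorescence detection (ex 397/em 482 nm) to give the % converted to 9-aminocamptothecin.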

[12] = Solubility is determined at pH 7.0; format: physicochemical; conditions: buffer; procedure, shortened: as §2
[13] = Percentage of compound converted to 9-aminocamptothecin for hydrolysis by beta-Glucuronidase(incubated at pH 7.0 for 2 hr at 37 degrees Celsius at the concentration 0.5 ug/mL); format: ADME; conditions: buffer, pH 7, 2 h; procedure, shortened: as §4
[14] = Percentage of compound converted to 9-aminocamptothecin for hydrolysis by beta-Glucuronidase( incubated at pH 7.0 for 2 hr at 37 degrees Celsius at the concentration 0.1 ug/mL); format: ADME; conditions: buffer, pH 7, 2 h; procedure, shortened: as §4
HT-29 [15] = assay: Cytotoxicity expressed as the concentration that inhibited incorporation of [3H]thymidine into cellular DNA of human colorectal cells (HT-29); format: functional, cell-based; procedure, shortened: as §3
NCI-H928 [16] = assay: Cytotoxicity in the presence of beta-Glucuronidase (betaG, 5 micro g/ml) towards human lung carcinoma cells (H928); format: functional, cell-based; procedure, shortened: as §1
[17] = Percentage of compound converted to 9-aminocamptothecin for hydrolysis by beta-Glucuronidase( incubated at pH 7.0 for 2 h at 37 degrees Celsius at the concentration 0.05 ug/mL); format: ADME; conditions: buffer, pH 7, 2 h; procedure, shortened: as §4

| Structure (SMILES) | solubility [3] [mg/mL] | IC50 (HepG2 [4]) [nM] | IC50 (COLO 205 [6]; colo 205) [nM] | IC50 [8] [nM] | IC50 (COLO 205 [6]; Homo sapiens, COLO 205) [nM] | IC50 (NCI-H928 [9]) [nM] | IC50 ([8]; Homo sapiens) [nM] | IC50 (HepG2 [10]) [nM] | solubility [12] | IC50 (HT-29 [15]) [nM] | also measured |
| --- | --- | --- | --- | --- | --- | --- | --- | --- | --- | --- | --- |
| CC[C@@]1(O)C(=O)OCc2c1cc1n(c2=O)Cc2cc3c(NC(=O)OCc4ccc(O[C@@H]5O[C@H](C(=O)[O-])[C@@H](O)[C@H](O)[C@H]5O)cc4)cccc3nc2-1.[K+] | 25 | 6.7 | 460 | 510 |  |  |  |  |  |  | IC50 (COLO 205 [1]; Homo sapiens, COLO 205): 8.2 nM; IC50 (HT-29 [2]; Homo sapiens, HT-29): 11 nM; IC50 (HepG2 [5]): 280 nM; IC50 ([7]; Homo sapiens): 9.1 nM |
| CC[C@@]1(O)C(=O)OCc2c1cc1n(c2=O)Cc2cc3ccccc3nc2-1 [CAMPTOTHECIN] |  |  |  |  | 5.4 | 7.8 | 8.5 | 6.3 |  |  |  |
| CC[C@@]1(O)C(=O)OCc2c1cc1n(c2=O)Cc2cc3c(NC(=O)OCc4ccc(O[C@@H]5O[C@H](C(=O)O)[C@@H](O)[C@H](O)[C@H]5O)cc4)cccc3nc2-1 | 0.5 (≈ 725 µM) | 2.9 | 200 | 190 |  | 300 |  | 110 | 110 mg/kg | 150 | Conversion [11]: 45%; IC50 (COLO 205 [1]; colo 205): 8 nM; IC50 (HT-29 [2]; ht-29): 6.6 nM; Conversion [13]: 92%; IC50 [7]: 7.8 nM; Conversion [14]: 98%; IC50 (NCI-H928 [16]): 7.9 nM; Conversion [17]: 92% |
| CC[C@@]1(O)C(=O)OCc2c1cc1n(c2=O)Cc2cc3c(N)cccc3nc2-1 [9-AMINOCAMPTOTHECIN] | 0.006 (≈ 16.5 µM) |  |  |  | 6.6 | 7.9 | 8.5 | 3.5 | 0.06 mg/mL (≈ 165 µM) | 7.4 |  |
